SENP8 block-1: inhibitors of human SENP8 protease; Q96LD8; purified SENP8, Z-RLRGG-aminoluciferin cleavage, luminescence; inhibition, % at 10 µM; 1.2% of 330,000 active; in the data active = inhibition above about 50%
SENP8 block-2: SENP8 (human) protease inhibition | Q96LD8 | recombinant SENP8, Nedd8 substrate fluorescence | inhibition, % at 20 µM | 0.64% of 360,000 active; in the data active = inhibition mostly above about 40%, no sharp cut-off; inactive = mostly below about 27%
UBC13 inh: blocks human UBC13 polyubiquitin chain formation. inhibition, % at 20 µM. 0.47% of 330,000 active. TR-FRET. P61088; in the data active = inhibition above about 45%, passing the limit was not always enough; inconclusive = no clear call, values can overlap the other calls
Apaf-1 inh: blocks human Apaf-1 apoptosome activity; O14727; reconstituted apoptosome caspase-3 activity, DEVD-Rh110 fluorescence; inhibition, % at 20 µM; 0.71% of 330,000 active; active = inhibition of at least 40% at 20 µM
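Material: cell-free apoptosome with Apaf-1, procaspase-3 and caspase-9; Buffer or medium: Hepes pH 7.5 with detergent and BSA; Reagent: cytochrome c trigger plus (Z-DEVD)2-Rh110 caspase-3 substrate; Times: compound with Apaf-1, dATP, procaspase-3 30 min, then 50 min reaction, room temperature; Technique: Rh110 fluorescence intensity.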
SENP6 block: SENP6 protease inhibition; Q9GZR1; Recombinant SENP6 catalytic domain, aminoluciferin luminescence; inhibition, % at 10 µM; 1.8% of 330,000 active; AID 2599;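 active = inhibition above about 50% at the single tested dose, limit read from the data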
SENP7 inh: blocks the human protease SENP7; recombinant SENP7, Z-RLRGG-aminoluciferin luminescence, 40 min; Q9BQF6; 1.5% of 330,000 active; inhibition, % at 5 µM;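 active = inhibition above about 50% at the single test dose, limit read from the data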
Numbers stand for hits; – = inactive; ? = inconclusive; · = no result given. Most compounds without a hit are left out; they make up all but 3% or so of the library.

SMILES	SENP8 block-1	SENP8 block-2	UBC13 inh	Apaf-1 inh	SENP6 block	SENP7 inh
CCc1nn(CCCC(=O)NCc2ccccc2Br)c(=O)c2cc3occc3n12	–	–	–	46	–	–
CC(C)(C)C(=O)[C@@H]1[C@@H]2C(=O)N(c3ccc4c(c3)OCCO4)C(=O)[C@@H]2C2c3ccccc3C=CN21 (stereo not given in full)	–	60.1	–	61.6	–	–
Cc1ccccc1-c1cc2nc(C)c(Cl)c(=O)n2[nH]1	–	–	–	–	–	–
Oc1ccc(N=Nc2ccc3c(c2)OCCO3)c2cccnc12	–	40	–	–	–	–
O=C(/C=C/Nc1ccccc1O)c1ccco1	77.1	–	–	–	88.8	85.2
Oc1ccc(/C=N/N(c2ccccc2)c2ccccc2)c(O)c1O	–	31.9	–	–	–	–
O=C(Nc1ccc2c(c1)OCCO2)C1c2ccccc2OCC(=O)N1Cc1cccnc1 (stereo not given)	·	–	·	·	·	·
CCOc1ccccc1C=C1SC(=S)N(CC)C1=O	·	36	·	·	·	·
CCN1CCN(CCCNC(=O)c2ccc(/C=C3/Oc4ccccc4N(Cc4cccc(C)c4)C3=O)cc2)CC1	–	–	64	47	–	–
CCCCNC(=O)c1c(N)[nH]c(C(=O)c2ccccc2)c1-c1ccccn1	·	–	·	·	·	·
CCc1ccc(/C=C/C(=O)c2ccc(N3CCOCC3)cc2)cc1	–	–	–	–	–	–
Clc1ccc(OCc2nc3ccccc3[nH]2)cc1	56.3	–	–	–	72.0	82.4
CC(C)c1ccc(NC(=O)C2(C)Cc3c(-c4ccccc4)ccnc3O2)cc1 (stereo not given)	·	–	·	·	·	·
CCC(C)CN1C(=O)CN(S(C)(=O)=O)CC1(C)C(=O)NC(C)C (stereo not given)	·	–	·	·	·	·
Oc1ccc(/C=N/N2CCOCC2)c(O)c1O	–	63.2	–	–	–	–
CN(C)Cc1cc(O)c(CN(C)C)cc1O	–	55.1	–	65.3	–	–
O=C(N/N=C/c1ccc([N+](=O)[O-])s1)c1ccccc1	–	–	–	–	50	–
CCOC(=O)N1CCC(N2C(=O)c3ccc(C(=O)Nc4ccc(OC)c(OC)c4)cc3C2=O)CC1	–	13	–	–	–	–
O=C(NC1CCCC1)C(C1CC1)n1c(-c2ccnc3ccccc23)nc2ccccc21 (stereo not given)	·	–	·	·	·	·
O=C(O)c1ccc(-c2cccc(-c3nn4c(=O)cc(N5CCNCC5)nc4s3)c2)cc1	·	–	·	·	·	·
COc1ccc(-c2cc3nc(C)cc(-c4ccc(OC)cc4)n3n2)cc1	–	–	–	–	–	–
O=[N+]([O-])c1cc(C=Nc2cccc3c(O)cccc23)ccc1Cl	60	·	–	–	84	–
O=C(Nc1ccc(N2CCOCC2)cc1)c1ccncc1	–	–	–	–	–	–
CCCCNc1c(CC(C)C)nc2nc(C)cc(C)n12	·	–	·	·	·	·
CC1(C)CCC(=O)N2CC[C@H]3C[C@H](OC(=O)Nc4ccc5c(c4)OCO5)C[C@@H]1[C@H]32	–	–	–	–	–	–
SMILES	SENP8 block-1	SENP8 block-2	UBC13 inh	Apaf-1 inh	SENP6 block	SENP7 inh
COc1cccc(/C=C2\SC(=S)N(CCCC(=O)N3CCCCC3)C2=O)c1	–	26	–	–	–	–
Cc1ccc2nc(N3C(=O)C(O)=C(C(=O)c4ccco4)C3c3ccc(O)cc3)sc2c1 (stereo not given)	–	–	–	–	–	–
Cc1[nH]n(-c2ccc([N+](=O)[O-])cc2)c(=O)c1C=NCCN1CCN(C(=O)c2ccc(F)cc2)CC1	67	–	–	–	91	90
CN1C=CC(=C2C(=O)c3ccccc3C2=O)C=C1	–	·	–	–	–	–
CCC(=O)N1Cc2cc(C(=O)Nc3nccs3)nc(-c3cccc(-c4ccccc4OC)c3)c2[C@H]1CCO	·	–	·	·	·	·
Cn1cc(Cl)c(C(=O)Nc2nc3ccc([N+](=O)[O-])cc3s2)n1	58.0	–	–	–	65.4	89.6
COc1cc(/C=C2/C(=N)N3C(=NC2=O)SN=C3S(C)(=O)=O)ccc1OS(=O)(=O)c1ccccc1	–	·	–	–	–	–
Cc1cc(C(=O)N/N=C/c2cc(N=Nc3ccccc3)ccc2O)n[nH]1	·	41	·	·	·	·
OC[C@@H]1CN(Cc2ccc(F)cc2)C[C@H](n2cnc3c(N4CCCC4)ncnc32)O1	·	–	·	·	·	·
Nc1ccn(CC(=O)NCc2ccc3c(c2)OCO3)c(=O)n1	–	–	–	–	–	–
ClN=C1C=CC=CC1=NCl	·	38	·	·	·	·
O=C1C(=NO)CCc2ccccc21	·	42	·	·	·	·
CCOCCC(=O)Nc1ccc2c(c1)c(=O)n(C)n2C/C=C/c1ccccc1	·	–	·	·	·	·
N#Cc1c(N)n(-c2ccc(O)cc2)c2nc3ccccc3nc12	–	–	–	–	–	–
COc1ccccc1-c1cnc(C(O)c2ccc(Cl)cc2)[nH]1 (stereo not given)	·	–	·	·	·	·
COc1ccc(C(=O)c2[nH]c(N)c(C(=O)NCCc3c[nH]c4ccccc34)c2-c2c(F)cccc2Cl)cc1	·	–	·	·	·	·
COC1=CC(=O)c2ccccc2C1=O	51	–	–	79	56	–
COc1ccc(OC)c(Nc2nc(-c3sc(NC(=O)c4ccccc4)nc3C)cs2)c1	52	·	–	–	67	53
CC12COC3(C(=O)Nc4ccc(F)cc4)CC1CCC32C (stereo not given)	–	–	–	–	–	–
CNC(=S)N=Nc1c(O)[nH]c2ccccc12	·	–	·	·	·	·

Screening results: PubChem BioAssay, Sanford-Burnham Center for Chemical Genomics
